Test results as given in ChEMBL document CHEMBL1143390 (Bioorg Med Chem, 2009).

Key:
CCRF-CEM = assay: Cytotoxicity against human CEM cells after 3 days by MTT assay; type: cell-based; details: 72 h
How it was run: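 CEM T-lymphoblastoid cells in log phase, seeded at 2.5×10^3 cells/well with 10-fold serial dilutions of drug. Incubated 3 days at 37 °C in humidified 5% CO2-air. MTT dye added overnight, then solubilization for 5 h and read at 570 nm. IC50 from the concentration-response curve by the median effect method.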

[1] = Chemical stability in phosphate buffer assessed as hydrolysis half life at pH 2.0; type: physicochemical
How it was run: (§1)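 Prodrug, 1 mM in DMSO, diluted into 10 mM phosphate buffer at pH 2.0 or 7.4, ionic strength 0.1 set with NaCl, final 5% DMSO. Held at 37 ± 0.5 °C in screw-capped vials. Samples drawn over time, filtered and analysed by HPLC. Half-life from linear regression of a pseudo-first-order plot.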

[2] = Chemical stability in phosphate buffer assessed as hydrolysis half life at pH 7.4; type: physicochemical; how it was run: as §1
[3] = Chemical stability in Tris-HCl buffer assessed as hydrolysis half life at pH 8 in presence of porcine esterase; type: physicochemical; details: pig, isolated protein
How it was run: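 Prodrug at 1.4 mM final in pH 8.0 Tris-HCl with 5% DMSO and 20 μg/mL porcine esterase, incubated at 37 ± 0.5 °C. Aliquots quenched in ice-cold methanol/acetonitrile 1/1, filtered and analysed by HPLC. Enzyme activity checked with ethyl butyrate substrate.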

[4] = system: Human immunodeficiency virus 1; assay: Antiviral activity against HIV1 LAI infected in PBM cells; details: Human immunodeficiency virus 1, LAI, PBMC
PBMC = assay: Cytotoxicity against human PBM cells after 4 days by MTT assay; details: 96 h
Vero = assay: Cytotoxicity against african green monkey Vero cells after 2 days by MTT assay; details: Chlorocebus sabaeus, 48 h

Row | t1/2 [1] | t1/2 [2] | t1/2 [3] | EC50 [4] | EC90 [4] | Structure (SMILES) | IC50 (CCRF-CEM) | IC50 (PBMC) | IC50 (Vero)
1 | 13.3 h | 34 h | 0.292 h | 3 µM | 9.9 µM | CC[C@H](C)[C@H](N)C(=O)OC[C@@H]1OC[C@H](n2cc(C)c(=O)[nH]c2=O)O1.Cl | > 100 µM | > 100 µM | > 100 µM
2 | 3.17 h | 4 h | 0.223 h | 0.89 µM | 6.3 µM | Cc1cn([C@H]2CO[C@@H](COC(=O)[C@@H](N)CCC(=O)O)O2)c(=O)[nH]c1=O.Cl | > 100 µM | > 100 µM | > 100 µM
3 |  |  | 0.293 h | 1.4 µM | 9.7 µM | Cc1cn([C@H]2CO[C@@H](COCOC(=O)C(C)(C)C)O2)c(=O)[nH]c1=O | > 100 µM | > 100 µM | > 100 µM
4 | 8.67 h | 22 h | 0.207 h | 2.5 µM | 8.4 µM | Cc1cn([C@H]2CO[C@@H](COC(=O)CN)O2)c(=O)[nH]c1=O.Cl | > 100 µM | > 100 µM | > 100 µM
5 | 12.2 h | 30 h | 0.323 h | 0.98 µM | 6.5 µM | Cc1cn([C@H]2CO[C@@H](COC(=O)[C@H](N)C(C)C)O2)c(=O)[nH]c1=O.Cl | > 100 µM | > 100 µM | > 100 µM
6 | 14.5 h | 35.83 h | 0.298 h | 3.3 µM | 12.4 µM | Cc1cn([C@H]2CO[C@@H](COC(=O)[C@@H](N)CC(C)C)O2)c(=O)[nH]c1=O.Cl | > 100 µM | > 100 µM | > 100 µM
7 | 16 h | 36.67 h | 0.315 h | 0.56 µM | 4.9 µM | Cc1cn([C@H]2CO[C@@H](COC(=O)[C@@H](N)C(C)C)O2)c(=O)[nH]c1=O.Cl | > 100 µM | > 100 µM | > 100 µM
8 | 5.33 h | 7 h | 0.297 h | 1.7 µM | 8 µM | Cc1cn([C@H]2CO[C@@H](COC(=O)[C@@H](N)Cc3c[nH]c4ccccc34)O2)c(=O)[nH]c1=O.Cl | > 100 µM | > 100 µM | > 100 µM
9 | 30.83 h | 53.33 h | 0.322 h | 1.3 µM | 3.9 µM | Cc1cn([C@H]2CO[C@@H](COC(=O)C3CCCCC3)O2)c(=O)[nH]c1=O | > 100 µM | > 100 µM | > 100 µM
10 | 7.17 h | 15.7 h | 0.26 h | 1 µM | 5.2 µM | Cc1cn([C@H]2CO[C@@H](COC(=O)[C@H](N)Cc3ccccc3)O2)c(=O)[nH]c1=O.Cl | > 100 µM | > 100 µM | > 100 µM
11 |  |  | 0.8 h | 23.5 µM | > 100 µM | CCCCCCCCCCCCCCCC(=O)OC[C@@H]1OC[C@H](n2cc(C)c(=O)[nH]c2=O)O1 | > 100 µM | > 100 µM | 92.2 µM
12 | 26.67 h | 53 h | 0.308 h | 0.4 µM | 2.5 µM | CCCCC(=O)OC[C@@H]1OC[C@H](n2cc(C)c(=O)[nH]c2=O)O1 | > 100 µM | > 100 µM | 49 µM
13 | 30 h | 54.17 h | 0.483 h | 0.6 µM | 4.3 µM | CCCCCCCC(=O)OC[C@@H]1OC[C@H](n2cc(C)c(=O)[nH]c2=O)O1 | > 100 µM | > 100 µM | > 100 µM
14 | 26.33 h | 44.17 h | 0.272 h | 2.9 µM | 12.3 µM | CC(=O)OC[C@@H]1OC[C@H](n2cc(C)c(=O)[nH]c2=O)O1 | 99.4 µM | > 100 µM | > 100 µM
15 | 15.3 h | 31.17 h | 0.223 h | 2.2 µM | 7.6 µM | Cc1cn([C@H]2CO[C@@H](COC(=O)C(C)(C)N)O2)c(=O)[nH]c1=O.Cl | > 100 µM | > 100 µM | > 100 µM
16 | 14.5 h | 26.67 h | 0.232 h | 0.98 µM | 8.3 µM | Cc1cn([C@H]2CO[C@@H](COC(=O)[C@H](C)N)O2)c(=O)[nH]c1=O.Cl | > 100 µM | > 100 µM | > 100 µM
17 | 20 h | 46.67 h | 0.288 h | 4.7 µM | 15.1 µM | Cc1cn([C@H]2CO[C@@H](COC(=O)C3CC3)O2)c(=O)[nH]c1=O | > 100 µM | > 100 µM | > 100 µM
18 | 9.17 h | 17.83 h | 0.243 h | 0.88 µM | 4.4 µM | Cc1cn([C@H]2CO[C@@H](COC(=O)[C@@H](N)Cc3ccccc3)O2)c(=O)[nH]c1=O.Cl | > 100 µM | > 100 µM | > 100 µM
19 | 3.83 h | 6.33 h | 0.227 h | 1.4 µM | 7.3 µM | Cc1cn([C@H]2CO[C@@H](COC(=O)[C@@H]3CCCN3)O2)c(=O)[nH]c1=O.Cl | > 100 µM | > 100 µM | > 100 µM
20 |  |  | 0.683 h | 0.4 µM | 3.2 µM | CCCCCCCCCCCC(=O)OC[C@@H]1OC[C@H](n2cc(C)c(=O)[nH]c2=O)O1 | > 100 µM | > 100 µM | > 100 µM
21 | 21.67 h | 46.33 h | 0.283 h | 1.3 µM | 14.5 µM | Cc1cn([C@H]2CO[C@@H](COC(=O)C(C)(C)C)O2)c(=O)[nH]c1=O | > 100 µM | > 100 µM | 18.1 µM
22 |  |  |  |  | 0.04 µM | Cc1cn([C@H]2C[C@H](N=[N+]=[N-])[C@@H](CO)O2)c(=O)[nH]c1=O [ZIDOVUDINE] |  | > 100 µM | 
